According to ChEMBL document CHEMBL1122931, “Uridine 5'-diphosphate glucose analogues. Inhibitors of protein glycosylation that show antiviral activity” (J Med Chem, 1985):

Assays:
[1] = (§1) Concentration that induces 50% cell toxicity was determined using monolayers of uninfected HeLa cells; assay type: cell-based; conditions: human, monolayers of uninfected HeLa cells; read-out: Tox50
In short: (§2)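 Uninfected HeLa monolayers, grown in DMEM with 10% newborn calf serum, were exposed to several concentrations of compound. They were incubated for 48 h at 37 °C, as in the parallel HSV-1 cytopathic-effect assay. Toxicity was judged by phase-contrast microscopy.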

Human alphaherpesvirus 1 = assay: Concentration that protects by 50% the cytopathic effect induced by herpes simplex virus - 1.; assay type: functional
In short: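 HeLa monolayers (DMEM + 10% newborn calf serum) infected with HSV-1 strain KOS (Vero-grown and titrated) at moi 0.5 pfu/cell in presence of several compound concentrations; 48 h at 37 °C, then cytopathic effect scored by phase-contrast microscopy. Toxicity judged microscopically in uninfected cells.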

HeLa = assay: as §1; assay type: cell-based; conditions: human, hela; read-out: Tox50; in short: as §2

NC(=O)O[C@H]1O[C@H](COCc2ccccc2)[C@@H](OCc2ccccc2)[C@H](OCc2ccccc2)[C@H]1OCc1ccccc1
CC50 [1]: > 350 µM
CPE50 (Human alphaherpesvirus 1): >350 µM

CC1(C)O[C@@H]2[C@H](O1)[C@@H](COS(=O)(=O)NC(=O)O[C@H]1O[C@H](COCc3ccccc3)[C@@H](OCc3ccccc3)[C@H](OCc3ccccc3)[C@H]1OCc1ccccc1)O[C@H]2n1ccc(=O)[nH]c1=O
CC50 [1]: 230 µM
CPE50 (Human alphaherpesvirus 1): 85 µM

O=C(NS(=O)(=O)OC[C@H]1OC(n2ccc(=O)[nH]c2=O)[C@H](O)[C@@H]1O)O[C@H]1O[C@H](COCc2ccccc2)[C@@H](OCc2ccccc2)[C@H](OCc2ccccc2)[C@H]1OCc1ccccc1 (some centres undefined)
CC50 [1]: 360 µM
CPE50 (Human alphaherpesvirus 1): 90 µM

CC(=O)N[C@H]1[C@@H](OC(=O)NS(=O)(=O)OC[C@H]2OC(n3ccc(=O)[nH]c3=O)[C@H](O)[C@@H]2O)O[C@H](COC(C)=O)[C@@H](OC(C)=O)[C@@H]1OC(C)=O (some centres undefined)
CC50 [1]: > 575 µM
CPE50 (Human alphaherpesvirus 1): >575 µM

CC1(C)O[C@@H]2[C@H](O1)[C@@H](COS(N)(=O)=O)O[C@H]2n1ccc(=O)[nH]c1=O
CC50 [1]: 740 µM
CPE50 (Human alphaherpesvirus 1): 740 µM

CC1(C)O[C@@H]2[C@H](O1)[C@@H](COC(N)=O)O[C@H]2n1ccc(=O)[nH]c1=O
CC50 [1]: > 660 µM
CPE50 (Human alphaherpesvirus 1): >660 µM

Nc1nc2c(ncn2COCCO)c(=O)[nH]1 [ACYCLOVIR]
CC50 [1]: 10000 µM
CPE50 (Human alphaherpesvirus 1): 60 µM

NC12CC3CC(CC(C3)C1)C2 [AMANTADINE]
CC50 [1]: 500 µM
CPE50 (Human alphaherpesvirus 1): 200 µM

O=c1[nH]c(=O)n([C@H]2C[C@H](O)[C@@H](CO)O2)cc1/C=C/Br [BRIVUDINE]
CC50 [1]: 400 µM
CPE50 (Human alphaherpesvirus 1): 1 µM

CC(=O)N[C@H]1[C@@H](O[C@@H]2O[C@H](CC(O)[C@H]3O[C@@H](n4ccc(=O)[nH]c4=O)[C@H](O)[C@@H]3O)[C@H](O)[C@H](O)[C@H]2NC(=O)/C=C/CC(C)C)O[C@H](CO)[C@@H](N)[C@@H]1O (some centres undefined) [TUNICAMYCIN]
CC50 (HeLa): 1 µM
